Measurements: ChEMBL document CHEMBL1153918, “Novel fatty acid synthase (FAS) inhibitors: design, synthesis, biological evaluation, and molecular docking studies” (Bioorg Med Chem, 2009)

What was measured:
[1] = target: Fatty acid synthase (Rattus norvegicus) (UniProt P12785); experiment: Inhibition of rat liver FAS at 60 uM by Coomassie blue staining
Method in brief: (§1)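 Rat liver FAS purified, about 90% pure by SDS-PAGE with Coomassie staining. Enzyme, compound, NADPH and acetyl-CoA preincubated in K2HPO4 buffer pH 7.0 for 30 min at 37 °C. Malonyl-CoA then added and NADPH oxidation followed at 340 nm for 3 min at 37 °C. IC50 by linear regression, mean of triplicates. Single-point data given as % inhibition at 60 µM.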

[2] = target: Fatty acid synthase (Rattus norvegicus, UniProt P12785); experiment: Inhibition of rat liver FAS by Coomassie blue staining; method in brief: as §1
Fatty acid synthase, sequence (P12785 whole entry): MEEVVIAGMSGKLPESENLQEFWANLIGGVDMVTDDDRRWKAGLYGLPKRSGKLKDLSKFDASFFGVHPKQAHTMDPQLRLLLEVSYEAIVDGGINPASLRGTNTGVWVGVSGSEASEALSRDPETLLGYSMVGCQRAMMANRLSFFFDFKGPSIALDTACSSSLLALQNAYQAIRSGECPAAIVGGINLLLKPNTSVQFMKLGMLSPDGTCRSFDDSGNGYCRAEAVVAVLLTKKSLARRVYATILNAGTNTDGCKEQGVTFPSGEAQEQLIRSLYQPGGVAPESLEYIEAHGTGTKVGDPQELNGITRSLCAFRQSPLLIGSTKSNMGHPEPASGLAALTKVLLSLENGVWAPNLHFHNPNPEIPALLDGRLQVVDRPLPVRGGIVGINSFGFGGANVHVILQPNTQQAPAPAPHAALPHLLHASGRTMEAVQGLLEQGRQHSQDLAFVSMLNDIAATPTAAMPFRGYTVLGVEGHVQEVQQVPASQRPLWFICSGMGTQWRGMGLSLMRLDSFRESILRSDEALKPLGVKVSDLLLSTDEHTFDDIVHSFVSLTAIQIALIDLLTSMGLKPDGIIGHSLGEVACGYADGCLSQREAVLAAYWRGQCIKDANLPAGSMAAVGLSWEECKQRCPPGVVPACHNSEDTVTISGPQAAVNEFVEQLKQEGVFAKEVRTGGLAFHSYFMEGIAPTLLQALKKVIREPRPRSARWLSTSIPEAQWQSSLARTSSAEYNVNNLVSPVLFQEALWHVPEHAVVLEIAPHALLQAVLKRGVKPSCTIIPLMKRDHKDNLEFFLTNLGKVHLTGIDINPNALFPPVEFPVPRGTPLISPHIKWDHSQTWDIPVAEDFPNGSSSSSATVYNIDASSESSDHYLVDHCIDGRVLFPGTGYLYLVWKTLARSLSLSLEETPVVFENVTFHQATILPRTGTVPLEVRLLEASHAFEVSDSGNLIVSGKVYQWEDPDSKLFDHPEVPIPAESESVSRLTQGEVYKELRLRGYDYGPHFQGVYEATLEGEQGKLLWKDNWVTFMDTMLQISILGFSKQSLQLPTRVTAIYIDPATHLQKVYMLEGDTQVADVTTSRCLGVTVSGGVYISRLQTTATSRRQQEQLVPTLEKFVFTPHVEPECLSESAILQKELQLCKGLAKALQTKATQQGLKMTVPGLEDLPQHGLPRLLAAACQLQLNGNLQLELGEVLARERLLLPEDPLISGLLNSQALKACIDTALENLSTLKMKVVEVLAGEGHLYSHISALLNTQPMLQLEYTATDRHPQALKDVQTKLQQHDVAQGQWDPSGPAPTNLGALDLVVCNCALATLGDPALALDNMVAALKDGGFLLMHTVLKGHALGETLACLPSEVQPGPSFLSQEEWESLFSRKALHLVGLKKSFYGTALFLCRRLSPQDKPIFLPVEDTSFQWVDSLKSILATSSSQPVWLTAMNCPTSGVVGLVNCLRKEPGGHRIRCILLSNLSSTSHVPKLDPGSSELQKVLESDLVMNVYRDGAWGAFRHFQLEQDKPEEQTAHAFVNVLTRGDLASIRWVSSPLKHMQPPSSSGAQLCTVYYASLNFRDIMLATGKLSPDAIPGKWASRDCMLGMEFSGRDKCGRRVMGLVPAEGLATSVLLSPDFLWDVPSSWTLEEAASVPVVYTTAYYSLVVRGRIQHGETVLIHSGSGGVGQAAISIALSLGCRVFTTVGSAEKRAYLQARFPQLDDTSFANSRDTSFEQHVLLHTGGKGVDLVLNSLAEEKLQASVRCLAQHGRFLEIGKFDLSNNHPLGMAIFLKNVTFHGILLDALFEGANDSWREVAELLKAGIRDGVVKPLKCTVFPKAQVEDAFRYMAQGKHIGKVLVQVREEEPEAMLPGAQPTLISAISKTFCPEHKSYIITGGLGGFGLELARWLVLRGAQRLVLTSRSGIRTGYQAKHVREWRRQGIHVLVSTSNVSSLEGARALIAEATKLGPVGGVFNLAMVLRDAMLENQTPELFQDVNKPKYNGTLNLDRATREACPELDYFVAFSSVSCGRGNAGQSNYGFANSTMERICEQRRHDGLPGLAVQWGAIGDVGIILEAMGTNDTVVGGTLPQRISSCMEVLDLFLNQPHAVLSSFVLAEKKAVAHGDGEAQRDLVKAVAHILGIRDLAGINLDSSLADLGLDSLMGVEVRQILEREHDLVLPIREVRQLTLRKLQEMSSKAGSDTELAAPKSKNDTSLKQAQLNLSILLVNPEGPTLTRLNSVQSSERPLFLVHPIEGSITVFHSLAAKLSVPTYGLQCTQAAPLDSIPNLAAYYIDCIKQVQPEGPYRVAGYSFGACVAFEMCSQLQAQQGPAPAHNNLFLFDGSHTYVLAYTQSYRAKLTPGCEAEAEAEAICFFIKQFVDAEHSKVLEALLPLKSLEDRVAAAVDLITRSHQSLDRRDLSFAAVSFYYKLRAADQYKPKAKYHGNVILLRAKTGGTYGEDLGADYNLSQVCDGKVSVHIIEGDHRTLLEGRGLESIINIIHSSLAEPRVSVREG

[3] = Cytotoxicity against human HLF by MTT assay; format: cell-based; settings: HLF cells, read-out: TC50 (the source's name)
Method in brief: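 Human embryonic lung fibroblasts (HLF), viability read by MTT method. TC50 values are means of three experiments.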

[4] = test system: FAS; experiment: Therapeutic index, ratio of TC50 for human HLF to IC50 for rat liver FAS; settings: HLF cells (TC50)
Method in brief: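 In vitro therapeutic index = TC50 (HLF cells, MTT) / IC50 (purified rat liver FAS, NADPH oxidation at 340 nm).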

[5] = test system: HL-60; experiment: Cytotoxicity against human HL60 cells assessed as cell viability after 2 hrs by MTT assay; format: functional, cell-based; settings: HL-60, 2 h
Method in brief: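 HL60 cells in exponential growth suspended in 1640 medium, about 2×10^4 cells/well. Serially diluted compound (DMSO solution) added, then 2 h incubation at 37 °C in 5% CO2. Viable cells counted by MTT. […] given ± SD from three repeats.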

[6] = test system: HeLa; experiment: Cytotoxicity against human HeLa cells after 20 hrs by trypan blue exclusion assay; format: functional, cell-based
Method in brief: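 HeLa cells kept in DMEM with 10% fetal calf serum at 37 °C, 5% CO2, for 24 h. About 2.5×10^4 cells/well exposed to graded concentrations (DMSO solution) for 20 h. Cells then trypsinized and counted by trypan-blue exclusion. Three repeats gave SD.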

Fatty acid synthase (Rattus norvegicus), sequence (P12785 whole entry): as above

inhibition [1] | IC50 [2] | Compound | CC50 [3] | further results
16.7% |  | CCCCCCCC[C@H]1OC(=O)C(C)(C)[C@@H]1C(=O)O (relative stereo) |  | 
 | 122 µM | CCCCCCCCCC[C@H]1OC(=O)C(=C(C)C)[C@@H]1C(=O)O (relative stereo) | > 200 µM | 
38.4% |  | CCCCCCCCC[C@H]1OC(=O)C(=C(C)C)[C@@H]1C(=O)O (relative stereo) |  | 
17.4% |  | CCCCCCCC[C@H]1OC(=O)C(=C(C)C)[C@@H]1C(=O)O (relative stereo) |  | 
23.8% |  | CCCCCCCCC[C@H]1OC(=O)C(C)(C)[C@@H]1C(=O)O (relative stereo) |  | 
 |  | C=C1C(=O)O[C@H](CCCCCCCC)[C@H]1C(=O)O |  | selectivity ratio [4]: 5.61
 | 27.5 µM | CCCCCCCCCCC[C@H]1OC(=O)C(=C(C)C)[C@@H]1C(=O)O (relative stereo) | 153 µM | selectivity ratio [4]: 5.57
 | 29.8 µM | CCCCCCCCC[C@@H]1OC(=O)c2ccccc2[C@H]1C(=O)O (relative stereo) |  | 
 | 19.5 µM | CCCCCCCCCCC[C@@H]1OC(=O)c2ccccc2[C@H]1C(=O)O (relative stereo) | 94.2 µM | selectivity ratio [4]: 4.84
 | 2.56 µM | C=C1C(=O)S[C@H](CCCCCCCC)[C@H]1C(=O)O | 23.7 µM | selectivity ratio [4]: 9.26; IC50 [5]: 5.38 µM; IC50 [6]: 46.1 µM
35.9% |  | CCCCCCC[C@@H]1OC(=O)c2ccccc2[C@H]1C(=O)O (relative stereo) |  | 
 | 1.19 µM | C=C1C(=O)S[C@H](CCCCCCCCCC)[C@H]1C(=O)O | 6.8 µM | 
 | 88.6 µM | CCCCCCCC[C@@H]1OC(=O)c2ccccc2[C@H]1C(=O)O (relative stereo) |  | 
 | 24.2 µM | CCCCCCCCCC[C@@H]1OC(=O)c2ccccc2[C@H]1C(=O)O (relative stereo) | > 200 µM | 
19.4% |  | CCCCCC[C@@H]1OC(=O)c2ccccc2[C@H]1C(=O)O (relative stereo) |  | 
 | 0.79 µM | C=C1C(=O)S[C@H](CCCCCCCCCCC)[C@H]1C(=O)O | 4.75 µM | 
 | 16.7 µM | C=C1C(=O)S[C@H](CCCCCC)[C@H]1C(=O)O | 96.4 µM | selectivity ratio [4]: 5.76
 | 2.28 µM | C=C1C(=O)S[C@H](CCCCCCCCC)[C@H]1C(=O)O | 6.86 µM | 
